In ChEMBL document CHEMBL1157608, “The discovery of 4-{1-[({2,5-dimethyl-4-[4-(trifluoromethyl)benzyl]-3-thienyl}carbonyl)amino]cyclopropyl}benzoic acid (MK-2894), a potent and selective prostaglandin E2 subtype 4 receptor antagonist” (J Med Chem, 2010):

Key:
[1] = Oral bioavailability in Sprague-Dawley rat at 20 mg/kg; type: ADME, organism-based; conditions: in vivo
In short: (§1)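 Overnight-fasted animals dosed po in 0.5% methocel or iv in 60% PEG 200; plasma from serial blood samples stored at -10 °C, protein-precipitated with equal volume acetonitrile/0.1% formic acid, analysed by LC/MS/MS with internal standard against spiked blank-plasma standards; Cmax from po data, half-life from iv data.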

[2] = system: Rattus norvegicus; experiment: Analgesic activity in po dosed Sprague-Dawley rat assessed as inhibition of carrageenan-induced mechanical hyperalgesia
[3] = molecular target: T1, Prostaglandin D2 receptor 2 (Homo sapiens, UniProt Q9Y5Y4); experiment: Displacement of [3H]PGD2 from human DP2 receptor expressed in HEK293-EBNA cells by scintillation counting; type: cell-based
T1 sequence (Q9Y5Y4 whole entry): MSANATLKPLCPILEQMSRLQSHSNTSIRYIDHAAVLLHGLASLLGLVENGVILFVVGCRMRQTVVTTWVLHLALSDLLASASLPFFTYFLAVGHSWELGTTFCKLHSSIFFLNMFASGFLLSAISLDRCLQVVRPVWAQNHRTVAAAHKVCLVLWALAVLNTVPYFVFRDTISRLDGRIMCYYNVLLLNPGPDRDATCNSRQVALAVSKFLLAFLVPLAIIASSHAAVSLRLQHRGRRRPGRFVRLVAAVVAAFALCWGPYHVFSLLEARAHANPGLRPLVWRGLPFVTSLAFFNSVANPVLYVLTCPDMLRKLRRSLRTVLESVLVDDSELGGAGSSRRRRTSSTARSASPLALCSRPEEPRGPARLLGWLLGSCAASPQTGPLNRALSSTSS
In short: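 Radioligand binding on membranes from HEK 293(EBNA) clonal lines overexpressing each prostanoid receptor, using the respective 3H-prostaglandin or thromboxane ligand; EP4 binding also run with 10% human serum; Ki as means of at least three experiments (rEP2, rEP3 n = 1).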

[4] = Oral bioavailability in Beagle dog at 5 mg/kg; type: ADME, organism-based, Canis lupus familiaris; conditions: in vivo; in short: as §1
[5] = molecular target: Prostaglandin E2 receptor EP4 subtype (Homo sapiens, UniProt P35408); experiment: Activity at EP4 receptor in human whole blood assessed as blockade of inhibition of TNF-alpha-induced IP10 release; type: functional, tissue-based
Chain of Prostaglandin E2 receptor EP4 subtype (P35408 whole entry): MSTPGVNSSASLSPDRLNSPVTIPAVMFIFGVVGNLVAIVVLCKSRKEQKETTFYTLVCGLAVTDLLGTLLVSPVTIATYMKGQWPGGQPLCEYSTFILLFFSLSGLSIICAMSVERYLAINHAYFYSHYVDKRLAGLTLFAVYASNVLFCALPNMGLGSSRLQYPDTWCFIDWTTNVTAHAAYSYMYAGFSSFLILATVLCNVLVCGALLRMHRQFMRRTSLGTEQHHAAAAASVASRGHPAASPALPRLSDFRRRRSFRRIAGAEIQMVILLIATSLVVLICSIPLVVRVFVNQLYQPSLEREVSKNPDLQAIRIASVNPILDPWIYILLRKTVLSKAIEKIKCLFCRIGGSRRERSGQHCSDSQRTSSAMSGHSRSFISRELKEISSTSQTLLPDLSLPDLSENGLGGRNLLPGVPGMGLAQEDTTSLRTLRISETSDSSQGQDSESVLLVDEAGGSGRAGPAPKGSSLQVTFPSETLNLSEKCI
In short: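 Human whole blood; TNF-alpha-stimulated IP-10 release, suppressed by the selective EP4 agonist L-902688 (used in place of PGE2); antagonism measured as reversal of that suppression; IC50.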

bioavailability [1]: 29%
EC50 [2]: 250 nM
Ki [3]: > 21000 nM
bioavailability [4]: 32%
IC50 [5]: 11 nM
SMILES: Cc1sc(C)c(C(=O)NC2(c3ccc(C(=O)O)cc3)CC2)c1Cc1ccc(C(F)(F)F)cc1
ED50 ([2]; po): 0.36 mg/kg
